Experiments:
HIF-1α [1] = assay: HIF-1α stabilisation immunoblot in Hep3B cells; format: cell-based, human; details: for Cell-based activity HIF-1α Induction: methyl or ethyl esters (numbers in parentheses) tested, 0.1 mM and 1 mM; for Cell-based activity HIF-1α Induction / HIF-1α stabilization / HIF-1α stabilization in presence of Fe(II): Hep3B cells, 6 h; for HIF-1α stabilization: absence of added Fe(II); for HIF-1α stabilization in presence of Fe(II): equimolar amount of Fe(II)
In short: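 Confluent human Hep3B hepatoma cells given methyl or ethyl ester forms of test compounds (100 mM DMSO stock) for 6 h under normoxia. Fe(II) experiments added equimolar Fe(II) either at the start or for the final 2 h, with DFO and DMOG as comparators. Whole-cell lysate immunoblots probed with mouse anti-HIF-1α (clone 54).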

[2] = target: catalytic domain of PHD2 (residues 181-426) (Homo sapiens, UniProt Q9GZT9); assay: Non-denaturing ESI-MS binding to PHD2 in presence of Fe; details: standard conditions; for PHD2-iron-compound complex formation / binding of a second iron in ESI-MS: 2 equiv. Fe(II), 1 equiv. compound; for ESI-MS competition with NOG for binding to PHD2: equimolar NOG
PHD2 = PHD2 (Homo sapiens, UniProt Q9GZT9); assay: AlphaScreen PHD2 inhibition assay; format: biochemical; details: 10μM and 300μM of compounds
HIF-1α [3] = assay: HIF-1α stabilisation immunoblot in RCC4/VHL cells; format: cell-based, human; details: 200 μM and 1mM
[4] = system: HIF prolyl and asparaginyl hydroxylases; assay: HIF-1α prolyl; format: cell-based, human; details: RCC4 cells, 1 mM and 2 mM
In short: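 VHL-defective RCC4 renal carcinoma cells carrying empty vector (RCC4/VA), which cannot degrade HIF-1α by the proteasome, grown to confluence and treated 5 h with test compound from 100 mM DMSO stock. Whole-cell lysate immunoblots probed with Hyp564- and HyAsn803-specific antibodies. Signals normalised to HIF-1α band intensity, with β-tubulin/β-actin as loading controls. DMSO negative and DMOG positive controls.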

catalytic domain of PHD2 (residues 181-426), sequence (Q9GZT9 181-426): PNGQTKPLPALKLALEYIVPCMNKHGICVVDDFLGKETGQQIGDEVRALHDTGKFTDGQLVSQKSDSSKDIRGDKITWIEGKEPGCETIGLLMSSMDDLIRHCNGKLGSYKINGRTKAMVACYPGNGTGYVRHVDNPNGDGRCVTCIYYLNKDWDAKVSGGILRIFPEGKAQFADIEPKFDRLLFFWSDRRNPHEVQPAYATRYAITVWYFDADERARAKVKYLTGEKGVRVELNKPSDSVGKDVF
PHD2, sequence (Q9GZT9 181-426): as above

Structure (SMILES): O=C(O)CNC(=O)c1nc(Cl)c2ccccc2c1O [BIQ, 2-(1-chloro-4-hydroxyisoquinoline-3-carboxamido)acetic acid]
- Cell-based activity HIF-1α Induction (HIF-1α [1]): Active

Structure (SMILES): O=C(O)CCCC(=O)NNC(=O)c1ccccn1 [Compound 2]
- PHD2-iron-compound complex formation / binding of a second iron in ESI-MS [2]: formed a two-iron complex with PHD2
- PHD2 inhibition in initial two-concentration screening (PHD2): weak PHD2 inhibitors

Structure (SMILES): O=C(O)/C=C\C(=O)NNC(=O)c1ccccn1 [Compound 4]
- PHD2 inhibition in initial two-concentration screening (PHD2): weak PHD2 inhibitors

Structure (SMILES): O=C(O)/C=C/C(=O)NNC(=O)c1ccccn1 [Compound 5]
- PHD2-iron-compound complex formation / binding of a second iron in ESI-MS [2]: only bound to one iron
- HIF-1α upregulation (HIF-1α [3]): upregulated HIF-1α, but to a lesser extent than its ester

Structure (SMILES): O=C(O)/C=C/C(=O)NNC(=O)c1cccnc1 [Compound 9]
- ESI-MS competition with NOG for binding to PHD2 [2]: compete effectively with NOG for binding to PHD2

Structure (SMILES): O=C(O)CCC(=O)NNC(=O)c1cc2ccccc2cn1 [Compound 11]
- ESI-MS competition with NOG for binding to PHD2 [2]: compete effectively with NOG for binding to PHD2
- HIF-1α levels, free carboxylate compounds (HIF-1α [1]; human hepatoma Hep3B cells, free acid form): did not up-regulate HIF-1α levels

Structure (SMILES): O=C(O)/C=C/C(=O)NNC(=O)c1cc2ccccc2cn1 [Compound 14]
- HIF-1α upregulation (HIF-1α [3]): almost no HIF-1α induction

Structure (SMILES): CC(=O)N(O)CCCCCNC(=O)CCC(=O)N(O)CCCCCNC(=O)CCC(=O)N(O)CCCCCN [DFO, deferoxamine]
- HIF-1α stabilization (HIF-1α [1]): induced HIF-1α stabilization
- HIF-1α stabilization in presence of Fe(II) (HIF-1α [1]): HIF-1α stabilization was not observed

Structure (SMILES): COC(=O)CNC(=O)C(=O)OC [DMOG, Dimethyloxalyl glycine]
- Inhibition of HIF prolyl-hydroxylation [4]: only partially inhibited
- HIF-1α stabilization (HIF-1α [1]): induced HIF-1α stabilization
- HIF-1α stabilization in presence of Fe(II) (HIF-1α [1]): reduction in HIF-1α stabilization
- Cell-based activity HIF-1α Induction (HIF-1α [1]): Active

From paper PMC4677462 (Organic & biomolecular chemistry, 2012)
